Experimental data: publication PMC10937897 (Sexual Medicine, 2024)
Structures can show the parent of a compound that is named as a salt. Where two headings read alike, the source gives them in different places. Marks after values point to notes of the source that are not given here.

Experiments:
CYP3A4 = CYP3A4 (Homo sapiens, UniProt P08684); assay: Preliminary in vitro metabolism study, CYP3A4; format: in vitro ADME; conditions: preliminary previously unreported in vitro study
PDE9 = conditions: cited from earlier work
CYP2C9 = CYP2C9 (Homo sapiens, UniProt P11712); assay: Preliminary in vitro metabolism study, CYP2C9; format: in vitro ADME; conditions: preliminary previously unreported in vitro study
Sequence of CYP2C9 (P11712 whole entry): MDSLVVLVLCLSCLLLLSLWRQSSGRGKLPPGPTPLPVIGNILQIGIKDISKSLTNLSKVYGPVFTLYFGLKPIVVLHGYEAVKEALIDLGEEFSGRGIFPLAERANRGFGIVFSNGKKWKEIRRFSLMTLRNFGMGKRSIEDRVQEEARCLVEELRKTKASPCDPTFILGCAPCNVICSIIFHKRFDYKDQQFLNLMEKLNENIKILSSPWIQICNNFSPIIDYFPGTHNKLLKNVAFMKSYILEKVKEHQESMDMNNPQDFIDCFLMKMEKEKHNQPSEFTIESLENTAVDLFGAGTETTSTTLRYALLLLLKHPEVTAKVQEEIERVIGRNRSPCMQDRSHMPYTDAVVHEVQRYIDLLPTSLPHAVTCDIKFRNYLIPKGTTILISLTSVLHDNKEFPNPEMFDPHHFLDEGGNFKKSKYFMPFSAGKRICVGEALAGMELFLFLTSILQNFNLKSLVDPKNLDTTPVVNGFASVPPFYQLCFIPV

PDE11 = conditions: cited from earlier work
PDE3 = conditions: cited from earlier work
[1] = format: in vivo, human; conditions: for AUC0-24 / Cmax / T1/2 / Cmin,ss / Cmax,ss: geometric mean (CV%); for Tmax: median (range); for C24: mean (SD)
How it was run: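 Males took 30 or 60 mg oral test compound once daily for 5 days, fasted, 10 per group. Blood (5 mL) was drawn predose and 0.25–24 h postdose on days 1 and 5, and predose on days 3 and 4. Serum (3500 rpm, 10 min, 4 °C; stored –70 °C) was assayed for parent and M1, M5, M12 by LC-MS/MS MRM, linear 0.5–1000 ng/mL. Parameters came from noncompartmental analysis, reported as geometric mean (CV%), Tmax median (range), C24 mean (SD).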

PDE6 = conditions: cited from earlier work
healthy Chinese males = assay: Safety and tolerability; format: in vivo, human
How it was run: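 Healthy Chinese males aged 22–45 y with BMI 19.0–24.0 kg/m2, 10 per group. They took 30 or 60 mg oral test compound tablets once daily for 5 days after an overnight fast, with standardized diets. Monitoring covered physical and ophthalmologic exams, vital signs, 12-lead ECG and labs (hematology, chemistry, coagulation, urinalysis), with a day-8 follow-up. The investigator graded AEs for severity and drug relationship, coded in MedDRA 20.0.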

[2] = 30 mg oral once daily, day 1, serum, n=10
[3] = 30 mg oral once daily, day 5, serum, n=9
[4] = 60 mg oral once daily, day 1, serum, n=10
[5] = 60 mg oral once daily, day 5, serum, n=10
[6] = 30 mg once daily 5 days, n=10, probably or possibly related to the study drug
[7] = 60 mg once daily 5 days, n=10, probably or possibly related to the study drug
[8] = 5-day once-daily doses at 30 and 60 mg

Sequence of CYP3A4 (P08684 whole entry): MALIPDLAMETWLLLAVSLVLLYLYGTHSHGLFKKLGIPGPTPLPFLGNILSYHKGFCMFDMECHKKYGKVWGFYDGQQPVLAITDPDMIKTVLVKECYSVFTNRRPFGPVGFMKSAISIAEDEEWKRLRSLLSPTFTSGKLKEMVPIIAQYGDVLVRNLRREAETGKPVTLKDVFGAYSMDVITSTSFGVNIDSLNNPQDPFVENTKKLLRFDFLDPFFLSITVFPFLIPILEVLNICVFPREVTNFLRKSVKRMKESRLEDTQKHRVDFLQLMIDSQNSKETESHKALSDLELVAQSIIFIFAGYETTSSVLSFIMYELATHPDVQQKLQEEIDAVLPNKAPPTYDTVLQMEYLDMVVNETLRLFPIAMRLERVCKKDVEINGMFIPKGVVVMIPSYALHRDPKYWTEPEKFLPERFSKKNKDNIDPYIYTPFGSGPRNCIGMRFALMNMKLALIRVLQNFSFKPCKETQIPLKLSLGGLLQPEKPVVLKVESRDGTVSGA

Q: Which “involvement of CYP3A4 in the metabolism” value (CYP3A4) does the source give for CCCc1nn(C)c2c(=O)[nH]c(-c3cc(S(=O)(=O)N4C[C@@H](C)N[C@@H](C)C4)ccc3OCC)nc12 [Aildenafil, aildenafil citrate] here?
A: Its value is “involvement”.

Q: What about the “inhibition ratio relative to similar products” value (PDE9) of the same compound?
A: The value was 0.06.

Q: What about the “involvement of CYP2C9 in the metabolism” value (CYP2C9) of the same compound?
A: The value was “involvement”.

Q: What about the “inhibition ratio relative to similar products” value (PDE11) of the same compound?
A: The value was 0.49.

Q: And the “inhibition ratio relative to similar products” value (PDE3)?
A: Its value is 0.75.

Q: What about the AUC0-24 [1, 2] of the same compound?
A: Its AUC0-24 is 313.78 (45.3) h·ng/mL.

Q: And the Cmax [1, 2]?
A: The Cmax was 81.03 (45.3) ng/mL.

Q: And the T1/2 [1, 2]?
A: The T1/2 was 2.75 (21.2) h.

Q: And the Tmax ([1]; 30 mg oral once daily, day 1, serum)?
A: Its Tmax is 1.00 (0.50-2.00) h.

Q: And the C24 ([1]; 30 mg oral once daily, day 5, serum concentration at 24 hours)?
A: The C24 was 0.92 (148.0)^b ng/mL.

Q: What about the AUC0-24 [1, 3] of the same compound?
A: The AUC0-24 was 346.23 (51.8)^b h·ng/mL.

Q: What about the “Cmin,ss” value [1, 3] of the same compound?
A: Its value is 1.05 (75.7)^b ng/mL.

Q: What about the T1/2 [1, 3] of the same compound?
A: Its T1/2 is 3.61 (38.1)^b h.

Q: And the “Cmax,ss” value ([1]; 30 mg oral once daily, day 5, serum, n=10)?
A: The value was 84.61 (55.9) ng/mL.

Q: What about the Tmax ([1]; 30 mg oral once daily, day 5, serum) of the same compound?
A: The Tmax was 0.75 (0.25-2.00) h.

Q: What about the C24 ([1]; 60 mg oral once daily, day 1, serum concentration at 24 hours) of the same compound?
A: The C24 was 1.71 (54.1) ng/mL.

Q: And the AUC0-24 [1, 4]?
A: The AUC0-24 was 963.18 (44.8) h·ng/mL.

Q: What about the Cmax [1, 4] of the same compound?
A: Its Cmax is 199.10 (37.8) ng/mL.

Q: What about the T1/2 [1, 4] of the same compound?
A: The T1/2 was 3.26 (19.7) h.

Q: And the Tmax ([1]; 60 mg oral once daily, day 1, serum)?
A: The Tmax was 1.00 (0.50-2.00) h.

Q: What about the C24 ([1]; 60 mg oral once daily, day 5, serum concentration at 24 hours) of the same compound?
A: The C24 was 3.85 (66.8) ng/mL.

Q: What about the AUC0-24 [1, 5] of the same compound?
A: Its AUC0-24 is 1683.67 (45.1) h·ng/mL.

Q: And the “Cmax,ss” value [1, 5]?
A: The value was 319.71 (23.8) ng/mL.

Q: And the “Cmin,ss” value [1, 5]?
A: Its value is 3.61 (61.3) ng/mL.

Q: What about the T1/2 [1, 5] of the same compound?
A: The T1/2 was 3.38 (24.2) h.

Q: What about the Tmax ([1]; 60 mg oral once daily, day 5, serum) of the same compound?
A: Its Tmax is 0.88 (0.50-3.00) h.

Q: What about the “amount in the blood at 24 hours relative to Cmax” value ([1]; after the first dose, 30 or 60 mg) of the same compound?
A: Its value is “less than 1/20”.

Q: What about the “inhibition ratio relative to similar products” value (PDE6) of the same compound?
A: The value was 0.30.

Q: What about the “Blood glucose: elevated: Cases, No.” value (healthy Chinese males; 30 mg once daily 5 days, n=10) of the same compound?
A: The value was 0 No.

Q: What about the “Blood glucose: elevated: Participants, No. (%)” value (healthy Chinese males; 30 mg once daily 5 days, n=10) of the same compound?
A: The value was 0 (0) No. (%).

Q: And the “Fatigue: Cases, No.” value (healthy Chinese males; 30 mg once daily 5 days, n=10)?
A: Its value is 0 No.

Q: What about the “Fatigue: Participants, No. (%)” value (healthy Chinese males; 30 mg once daily 5 days, n=10) of the same compound?
A: The value was 0 (0) No. (%).

Q: And the “Head discomfort: Cases, No.” value (healthy Chinese males; 30 mg once daily 5 days, n=10)?
A: The value was 0 No.

Q: And the “Head discomfort: Participants, No. (%)” value (healthy Chinese males; 30 mg once daily 5 days, n=10)?
A: Its value is 0 (0) No. (%).

Q: What about the “Lymphocyte count: decreased: Cases, No.” value (healthy Chinese males; 30 mg once daily 5 days, n=10) of the same compound?
A: The value was 0 No.

Q: What about the “Lymphocyte count: decreased: Participants, No. (%)” value (healthy Chinese males; 30 mg once daily 5 days, n=10) of the same compound?
A: The value was 0 (0) No. (%).

Q: And the “Lymphocyte percentage: decreased: Cases, No.” value (healthy Chinese males; 30 mg once daily 5 days, n=10)?
A: The value was 0 No.

Q: And the “Lymphocyte percentage: decreased: Participants, No. (%)” value (healthy Chinese males; 30 mg once daily 5 days, n=10)?
A: The value was 0 (0) No. (%).

Q: And the “Myalgia: Cases, No.” value (healthy Chinese males; 30 mg once daily 5 days, n=10)?
A: The value was 0 No.

Q: And the “Myalgia: Participants, No. (%)” value (healthy Chinese males; 30 mg once daily 5 days, n=10)?
A: Its value is 0 (0) No. (%).

Q: And the “Chest discomfort: Cases, No.” value (healthy Chinese males; [6])?
A: Its value is 1^a No.

Q: And the “Chest discomfort: Participants, No. (%)” value (healthy Chinese males; [6])?
A: The value was 1 (10.0)^a No. (%).

Q: And the “Vomiting: Cases, No.” value (healthy Chinese males; [6])?
A: Its value is 1^a No.

Q: And the “Vomiting: Participants, No. (%)” value (healthy Chinese males; [6])?
A: Its value is 1 (10.0)^a No. (%).

Q: And the “Chest discomfort: Cases, No.” value (healthy Chinese males; 60 mg once daily 5 days, n=10)?
A: The value was 0 No.

Q: What about the “Chest discomfort: Participants, No. (%)” value (healthy Chinese males; 60 mg once daily 5 days, n=10) of the same compound?
A: Its value is 0 (0) No. (%).

Q: And the “Influenza-like illness: Cases, No.” value (healthy Chinese males; 60 mg once daily 5 days, n=10)?
A: Its value is 1 No.

Q: What about the “Influenza-like illness: Participants, No. (%)” value (healthy Chinese males; 60 mg once daily 5 days, n=10) of the same compound?
A: The value was 1 (10.0) No. (%).

Q: And the “Vomiting: Cases, No.” value (healthy Chinese males; 60 mg once daily 5 days, n=10)?
A: The value was 0 No.

Q: And the “Vomiting: Participants, No. (%)” value (healthy Chinese males; 60 mg once daily 5 days, n=10)?
A: The value was 0 (0) No. (%).

Q: What about the “Blood glucose: elevated: Cases, No.” value (healthy Chinese males; [7]) of the same compound?
A: Its value is 1^a No.

Q: What about the “Blood glucose: elevated: Participants, No. (%)” value (healthy Chinese males; [7]) of the same compound?
A: The value was 1 (10.0)^a No. (%).

Q: And the “Fatigue: Cases, No.” value (healthy Chinese males; [7])?
A: Its value is 2^a No.

Q: And the “Head discomfort: Cases, No.” value (healthy Chinese males; [7])?
A: Its value is 1^a No.

Q: And the “Head discomfort: Participants, No. (%)” value (healthy Chinese males; [7])?
A: Its value is 1 (10.0)^a No. (%).

Q: What about the “Lymphocyte count: decreased: Cases, No.” value (healthy Chinese males; [7]) of the same compound?
A: The value was 1^a No.

Q: What about the “Lymphocyte count: decreased: Participants, No. (%)” value (healthy Chinese males; [7]) of the same compound?
A: The value was 1 (10.0)^a No. (%).

Q: And the “Lymphocyte percentage: decreased: Cases, No.” value (healthy Chinese males; [7])?
A: Its value is 1^a No.

Q: And the “Lymphocyte percentage: decreased: Participants, No. (%)” value (healthy Chinese males; [7])?
A: Its value is 1 (10.0)^a No. (%).

Q: And the “fatalities or serious AEs” value (healthy Chinese males; [8])?
A: The value was “no fatalities or serious AEs”.

Q: What about the “impact on heart rate, blood pressure, or visual function” value (healthy Chinese males; [8]) of the same compound?
A: The value was “no clinically significant impact”.

Q: And the “severity of observed AEs” value (healthy Chinese males; [8])?
A: The value was “mild to moderate”.

Q: And the “instances of AEs assessed by the investigator to be linked to the study drug” value (healthy Chinese males; both dose groups, 20 participants)?
A: The value was 26.

Q: And the “creatine kinase compared with baseline” value (healthy Chinese males; day 4)?
A: Its value is “failed to reveal any noteworthy deviations”.
